Assay results from PMC10876062 (Science (New York, N.Y.), 2023).

How the values were obtained:
C. albicans hyphae [1] = test: Propidium iodide membrane permeabilization of C. albicans hyphae; format: cell-based, Candida albicans
How it was run: (§1)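 C. albicans yeast and hyphae were exposed to FITC-tagged test peptide and stained with propidium iodide to read membrane permeabilization. Exposure was in standard antimicrobial peptide assay buffer, in the preferred growth medium (YPD for yeast, RPMI for hyphae), or in buffer plus 2.5% w/v porcine mucus. For hyphae, the assay was repeated with sodium sulfate added as an anionic charge quencher.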

C. albicans yeast [2] = test: Propidium iodide membrane permeabilization of C. albicans yeast; format: cell-based, Candida albicans; details: 30 μM peptide
How it was run: as §1

[3] = tested on: representative Gram-positive and -negative bacteria; test: Antimicrobial activity against bacteria; format: cell-based; details: CFUs and O.D. normalized to 0 μM PYY
How it was run: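 Gram-positive and Gram-negative bacteria were exposed to a range of test peptide concentrations, with or without mucus, and compared with a magainin-2 reference peptide. Surviving CFUs were normalised to 0 μM peptide, and O.D. growth to wells with 0 μM peptide. Each assay was run in duplicate, three times, and analysed by ANOVA.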

C. albicans yeast [4] = test: C. albicans yeast survival; format: cell-based, Candida albicans; details: increasing concentrations, media with or without 2.5% w/v mucin; CFU and O.D.
How it was run: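 C. albicans yeast were grown in YPD. They were exposed to the test peptide with or without 2.5% w/v porcine […], alongside scrambled-peptide and magainin-2 controls. Survival was read as CFUs and growth as optical density. Each assay was run in duplicate, three times.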

C. albicans hyphae [5] = test: C. albicans hyphal respiration; format: cell-based, Candida albicans; details: XTT assay; increasing concentrations, with or without 2.5% w/v mucin
How it was run: (§2)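 C. albicans hyphae were grown in RPMI. They were exposed to the test peptide with or without 2.5% w/v porcine […], alongside scrambled-peptide and magainin-2 controls. Read-outs were respiration by XTT tetrazolium assay, dry weight, biofilm adherence and CFUs. Each assay was run in duplicate, three times.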

C. albicans hyphae [6] = test: C. albicans hyphal growth; format: cell-based, Candida albicans
How it was run: as §2

[7] = Mucus vs. aqueous partitioning in vitro across 10 kDa MWCO filter; format: physicochemical; details: 10 kDa MWCO filter separating mucus and aqueous wells
How it was run: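 Test peptide was added to either the mucus well or the aqueous well of a pair separated by a 10 kDa MWCO filter. Experiments were run in triplicate and repeated three times, with a t-test for comparison.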

[8] = tested on: C. albicans hyphae on Caco-2 cells; test: C. albicans hyphae-GFP attachment to Caco-2 cells; format: cell-based, Candida albicans; details: 20 μM peptide, 6 hours, confluent Caco-2, vs vehicle

## PYY1–36 - fluorescein isothiocyanate (FITC) tagged peptide: FITC tagged PYY1–36
C. albicans hyphae [1]; FITC-tagged peptide, fluorescence microscopy
  Co-localization of tagged peptide with PI signal: co-localized with the PI signal within hyphae

## PYY1–36: unmodified, full length peptide YY expressed by Paneth cells
C. albicans hyphae [1]; hyphae induced in presence of 2.5% w/v porcine mucin, propidium iodide
  Concentration at which permeabilization of hyphae was observed (PI): 30 µM
C. albicans hyphae [1]; sodium sulfate as anionic quencher of cationic charge
  Peptide-induced permeability (PI) in presence of sodium sulfate: reduced
C. albicans yeast [2]
  Permeabilization of yeast (PI): unaffected
[3]
  Antimicrobial activity against Gram-positive and -negative bacteria: less activity compared with more effective magainin-2
C. albicans yeast [4]
  Effect on yeast numbers or density: did not affect
C. albicans hyphae [5]
  Effect on hyphal respiration: decrease in hyphal respiration
C. albicans hyphae [6]; 2.5% w/v mucin present
  Shape of dose-response in biofilm and colony forming units: sigmoidal dose-response curve
C. albicans hyphae [6]; aqueous (RPMI) buffer
  Concentration of peak effect (biphasic dose-response): ~ 30 μM
C. albicans hyphae [6]; aqueous (RPMI) buffer, attributed to self-aggregation
  Concentration of loss of activity (biphasic dose-response): 100 µM
C. albicans hyphae [6]; aqueous conditions, biofilm adherence
  Concentration at which biofilm formation was significantly reduced: 20 to 50 µM
C. albicans hyphae [6]; aqueous conditions, dry weight
  Concentration at which hyphal growth was significantly reduced: 20 to 50 µM
[7]
  Partitioning between mucus and aqueous compartments: preferentially partitions into mucus
[8]
  Numbers of hyphae attached to Caco-2 cells: significantly reduced

## PYY3–36: circulating endocrine form, formed by removal of two N-terminal amino acids by DPP-IV [reference compound]
C. albicans hyphae [1]; propidium iodide, compared with PYY1–36 (native L-isoform)
  Permeabilization / disruption of hyphae (PI), in words: Less pronounced permeabilization
C. albicans hyphae [5]
  Effect on hyphal respiration: less activity
C. albicans hyphae [6]; biofilm adherence
  Effect on biofilm: No differences

## magainin-2 [reference compound]
[3]
  Antimicrobial activity against Gram-positive and -negative bacteria: more effective
